Measurements taken from ChEMBL document CHEMBL1649530, “Pharmacokinetics and pharmacodynamics of a novel triazole, isavuconazole: mathematical modeling, importance of tissue concentrations, and impact of immune status on antifungal effect” (Antimicrob Agents Chemother, 2009).
Values after ≈ are worked out from the molar mass of the structure shown. Active and inactive are the calls of the source. The rule behind the calls is not given here.

Columns and labels:
[1] = Ratio of AUC to MIC in mouse infected with Candida albicans FA/6862 at 2.03 mg/kg, sc QID; format: functional; conditions: route subcutaneous
[2] = tested on: Candida albicans; experiment: Antifungal activity against Candida albicans FA/6862 assessed as postantifungal effect at 2 times MIC by CLSI M27-A2 method; format: functional
In short: (§1)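 Log-phase organism washed in PBS, resuspended at 1 × 10^6 CFU/ml in warmed RPMI 1640 + 2% glucose, pre-incubated 30 min at 37°C. Drug added at 1/10× to 100× MIC for 3 h, then washed twice and regrown in drug-free RPMI. Quantitative subcultures hourly to 8 h, then 14 and 24 h. PAFE = delay in reaching +1 log10 CFU/ml versus drug-free controls.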

[3] = Ratio of AUC to MIC in mouse infected with Candida albicans FA/6862 at 8.12 mg/kg, sc administered as single dose; format: functional; conditions: route subcutaneous
[4] = tested on: Candida albicans; experiment: Antifungal activity against Candida albicans FA/6862 assessed as postantifungal effect at 5 to 100 times MIC by CLSI M27-A2 method; format: functional; in short: as §1
[5] = tested on: Candida albicans; experiment: Antifungal activity against Candida albicans FA/6862 by CLSI M27-A2 method; format: functional
In short: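 Broth microdilution per CLSI M27-A2. Run in duplicate on three separate occasions; modal MIC used.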

[6] = Terminal half life in mouse at 1.6 to 13 mg/kg, sc; format: ADME, organism-based; parameters: dose 1.6-13 mg/kg, route subcutaneous; conditions: in vivo, read-out: beta t1/2 (converted)
In short: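 Infected, cyclophosphamide-neutropenic mice given single sc doses. Plasma collected by cardiac puncture at 0.5–24 h, three mice per time point. Plasma stabilized with citric acid and assayed by LC-MS/MS. Half-life derived from a population PK model co-fitting plasma, kidney and fungal burden data.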

[7] = Ratio of AUC to MIC in mouse infected with Candida albicans FA/6862 at 3.27 mg/kg, sc administered as single dose; format: functional; conditions: route subcutaneous
[8] = tested on: Candida albicans; experiment: Antifungal activity against Candida albicans FA/6862 infected in mouse assessed as fungal load per gram of kidney at 1.6 to 28 mg/kg, sc measured after 29 hrs postinfection; conditions: dose mg/kg 1.6-28; route subcutaneous
[9] = tested on: Candida albicans; experiment: Antifungal activity against Candida albicans FA/6862 assessed as postantifungal effect at =< 1 time MIC by CLSI M27-A2 method; format: functional, organism-based; in short: as §1
[10] = Ratio of AUC to MIC in mouse infected with Candida albicans FA/6862 at 5.35 mg/kg, sc administered as single dose; format: functional; conditions: route subcutaneous
[11] = Ratio of AUC to MIC in mouse infected with Candida albicans FA/6862 at 3.37 mg/kg, sc QID; conditions: route subcutaneous
[12] = Ratio of AUC to MIC in mouse infected with Candida albicans FA/6862 at 4.06 mg/kg, sc BID; format: functional; conditions: route subcutaneous
[13] = Ratio of AUC to MIC in mouse infected with Candida albicans FA/6862 at 13.48 mg/kg, sc administered as single dose; format: functional; conditions: route subcutaneous
[14] = Ratio of AUC to MIC in mouse infected with Candida albicans FA/6862 at 1.63 mg/kg, sc BID; format: functional; conditions: route subcutaneous
[15] = Ratio of AUC to MIC in mouse infected with Candida albicans FA/6862 at 6.74 mg/kg, sc BID; format: functional; conditions: route subcutaneous
[16] = Ratio of AUC to MIC in mouse infected with Candida albicans FA/6862 at 0.82 mg/kg, sc QID; format: functional; conditions: route subcutaneous
[17] = Ratio of AUC to MIC in mouse infected with Candida albicans FA/6862 at 1.34 mg/kg, sc QID; format: functional; conditions: route subcutaneous
[18] = Ratio of AUC to MIC in mouse infected with Candida albicans FA/6862 at 2.67 mg/kg, sc BID; format: functional; conditions: route subcutaneous

Question: With `C[C@@H](c1nc(-c2ccc(C#N)cc2)cs1)[C@](O)(Cn1cncn1)c1cc(F)ccc1F` [ISAVUCONAZOLE] as the molecule, how does the RatioAUC/MIC [1] read?
Answer: 930.5

Question: And the Time [2]?
Answer: 2 h

Question: What about the RatioAUC/MIC [3] of the same molecule?
Answer: 969.5

Question: What about the Time [4] of the same molecule?
Answer: 5 h

Question: What about the MIC [5] of the same molecule?
Answer: 4 ng/mL (≈ 9.14 nM)

Question: And the half-life [6]?
Answer: 3.41 h

Question: What about the RatioAUC/MIC [7] of the same molecule?
Answer: 387.75

Question: What about the log10cfu [8] of the same molecule?
Answer: 5.5

Question: And the Activity [9]?
Answer: inactive

Question: And the RatioAUC/MIC [10]?
Answer: 630

Question: And the RatioAUC/MIC [11]?
Answer: 1544.75

Question: What about the RatioAUC/MIC [12] of the same molecule?
Answer: 960.25

Question: What about the RatioAUC/MIC [13] of the same molecule?
Answer: 1599.75

Question: What about the RatioAUC/MIC [14] of the same molecule?
Answer: 384.25

Question: What about the RatioAUC/MIC [15] of the same molecule?
Answer: 1584.5

Question: What about the RatioAUC/MIC [16] of the same molecule?
Answer: 372.25

Question: What about the RatioAUC/MIC [17] of the same molecule?
Answer: 614.25

Question: And the RatioAUC/MIC [18]?
Answer: 633.75
